{"source": "the RNAGym collection of RNA variant scans (doi:10.1126/science.aae0568)", "parents": {"B1": {"name": "tRNA (parent)", "chain": "GUUCCGUUGGCGUAAUGGUAACGCGUCUCCCUCCUAAGGAGAAGACUGCGGGUUCGAGUCCCGUACGGAACG"}}, "note": "Variants at the floor of the assay were thinned out."}
{"variants_of": "B1", "experiment": "yeast fitness relative to wild type (ratio to wild type); higher = fitter; tRNA-Arg(CCU), competitive growth, 37 C, YPD", "in_short": "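Variants of the tRNA-Arg(CCU) gene were chemically synthesised with a 3% per-site mutation rate across 69 sites and placed at the native genomic locus in Saccharomyces cerevisiae. Six parallel replicates of the pooled strains were competed in YPD at 37°C for 24 hours, and gene amplicons from the start and end populations were read by 100-nucleotide paired-end sequencing. Darwinian fitness relative to wild type was derived from changes in genotype frequencies. Genotypes required ≥ 100 starting reads, and estimates < 0.5 were set to 0.5.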"}
{"variant": "GUUCCGUUCGCGUAACGGUAACGCGUCUCCCUCCUAAGGAGAAGACUGCGGGUUCGAGUCCCGUACGGAACG", "yeast fitness": 0.731}
{"variant": "GUUCCGUUCGCGUAACGGUAACGCGUCUCUCUCCUAAGGAGAAGACUGCGGGUUCGAGUCCCGUACGGAACG", "yeast fitness": 0.506}
{"variant": "GUUCCGUUCGCGUAACGGUAACGCGUCUCUCUCCUAAGGAGAAGACUGCGGGUUCGAGAGCCGUACGGAACG", "yeast fitness": "≤ 0.5"}
{"variant": "GUUCCGUUCGCGUAACGGUAACGCGUCUCCCUCCUAAGGAGAAGACUGCGCGUUCGAGUCCCGUACGGAACG", "yeast fitness": "≤ 0.5"}
{"variant": "GUUCCGUUCGCGUAAGGGUAACGCGUCUCCCUCCUAAGGAGAAGACUGCGGGUUCGAGUCCCGUACGGAUCG", "yeast fitness": "≤ 0.5"}
{"variant": "GUUCCGUUCGCGUAAGGGUAACGCGUCUACCUCCUAAGGAGAAGACUGCGGGUUCGAGUCCCGUACGGAACG", "yeast fitness": "≤ 0.5"}
{"variant": "GUUCCGUUCGCGUAAGGGUAACGCGUCUCCCUCCUAAGGAGAAGACUGCGGGUUCGAGUCCCGUAGGGAACG", "yeast fitness": "≤ 0.5"}
{"variant": "GUUCCGUUCGCGUAAGGGUAACGCGUCUCCCCCCUACGGAGAAGACUGCGGGUUCGAGUCCCGUACGGAACG", "yeast fitness": "≤ 0.5"}
{"variant": "GUUCCGUUCGCGUAAUGGAGACGCGUCUUCCUCCUAUGGAGAAGACUGCGGGUUCGAGUCCUGUACAGACCG", "yeast fitness": "≤ 0.5"}
{"variant": "GUUCCGUUCGCGUAAUGGCAACGCGUCUCCCUCCUAAGGUGAAGACUGCGGGUUCGUGUCCCGUACGGAACG", "yeast fitness": "≤ 0.5"}
{"variant": "GUUCCGUUCGCGUAAUGGCAACGCGUCUCCCUCCUAAGGAGAAGACUGCGGGUUCGAGUCCCGUACGGUACG", "yeast fitness": 0.656}
{"variant": "GUUCCGUUCGCGUAAUGGCAACGCGUCUCCAUCCUAAGGAGAAGACUGCGGGUUUGAGUCCCGUACGGAACG", "yeast fitness": 0.641}
{"variant": "GUUCCGUUCGCGUAAUGGCAACGCGUCUCCCUCCUAAGGAGAAGACUAUGGGUUCGAGUCCCGUACGGAACG", "yeast fitness": 0.634}
{"variant": "GUUCCGUUCGCGUAAUGGGAACGCGUCUCCCUCCUAAGGAGAAGACUGCGGGUUCGAGUCCCGUACGGAACG", "yeast fitness": 0.502}
{"variant": "GUUCCGUUCGCGUAAUGGUAACGCGACUCCCUCCUAAGGCGAAGACUGCGGGUUUGAGUCCCGUAAGGUACG", "yeast fitness": "≤ 0.5"}
{"variant": "GUUCCGUUCGCGUAAUGGUAACGCGCCUCCCUCCUAAGGAGAAGACUGCGGGUUCGAGUCCCGUACGGAACG", "yeast fitness": 0.612}
{"variant": "GUUCCGUUCGCGUAAUGGUAACGCGCCUCCCUCCUAAGGAGAAGACUGCGGGUUCGAGUCACGUACAGAACG", "yeast fitness": "≤ 0.5"}
{"variant": "GUUCCGUUCGCGUAAUGGUAACGCGCCUCCCUCCUAAGGAGAAGACUGCGGGUGCGAGUCCCGUACGGAACG", "yeast fitness": "≤ 0.5"}
{"variant": "GUUCCGUUCGCGUAAUGGUAACGCGGCUCCCUCCUAAGGAGAAGACUGCGGGUUCGAGUCCCGUACGGAACG", "yeast fitness": 0.684}
{"variant": "GUUCCGUUCGCGUAAUGGUAACGCGGCUCCCUCCUAAGGAGAAGACUGCGGGUUAGAGUCCCGUACGGAACG", "yeast fitness": "≤ 0.5"}
{"variant": "GUUCCGUUCGCGUAAUGGUAACGCGUCACCCUCCUAAGGAGAAGACUGCGGGUUCGAGUCCCGUACGGAACG", "yeast fitness": 0.708}
{"variant": "GUUCCGUUCGCGUAAUGGUAACGCGUCACCCUCCUAAGGCGAAGACCGCGGAUUCGAGUCCCGUACGGAACG", "yeast fitness": "≤ 0.5"}
{"variant": "GUUCCGUUCGCGUAAUGGUAACGCGUCACCCUCCUAAGGAGAAGAUUGCGGGUUCGAGUACCGUACGGACCG", "yeast fitness": "≤ 0.5"}
{"variant": "GUUCCGUUCGCGUAAUGGUAACGCGUCACCCUCCUAAGGAGAAGACUGCCGGUUCGAGACCCGUACGGAACG", "yeast fitness": 0.685}
{"variant": "GUUCCGUUCGCGUAAUGGUAACGCGUCCCCCUCCUAAGGAGUAGACUGCGGGUUCGAGGCCCGUACGGAACG", "yeast fitness": "≤ 0.5"}
{"variant": "GUUCCGUUCGCGUAAUGGUAACGCGUCCCGCUCCUAAGGAGAAGACUGGGGGUUCGAGUCCCGUACGGAACG", "yeast fitness": "≤ 0.5"}
{"variant": "GUUCCGUUCGCGUAAUGGUAACGCGUCCCCCUCCUAAGGAGAACACUGCGGGUUCGAGUCCCGUACGGAACG", "yeast fitness": 0.619}
{"variant": "GUUCCGUUCGCGUAAUGGUAACGCGUCCCCCUCCUAAGGAGAACACUGCGGGUCCGAGUCCCGUACGGAACG", "yeast fitness": "≤ 0.5"}
{"variant": "GUUCCGUUCGCGUAAUGGUAACGCGUCUCCCACCUAAGGAGAAGACUGCGGGUUUGUGUCCCGUACGGAACG", "yeast fitness": "≤ 0.5"}
{"variant": "GUUCCGUUCGCGUAAUGGUAACGCGUCUCCCCCCUGAGGAGAAGACUGCGGAUUCGAGUCCCGUACGGAACG", "yeast fitness": "≤ 0.5"}
{"variant": "GUUCCGUUCGCGUAAUGGUAACGCGUCUCCCCCCUAAGGAGACGACUGCGGGUUCGAGUCCCGUACGGAACG", "yeast fitness": "≤ 0.5"}
{"variant": "GUUCCGUUCGCGUAAUGGUAACGCGUCUCCCUCCAAAGGAGAUGACUGCGGGUUCGAGUCCCGUACGGAACG", "yeast fitness": "≤ 0.5"}
{"variant": "GUUCCGUUCGCGUAAUGGUAACGCGUCUCCCUCCCAAGGAGAAGAUUGCGGGUUCGAGUCCCGUACGGAACG", "yeast fitness": 0.601}
{"variant": "GUUCCGUUCGCGUAAUGGUAACGCGUCUCCCUCCUAAGGAGAAGACUGCGGGCUCGAGUACCGUACGGAACG", "yeast fitness": "≤ 0.5"}
{"variant": "GUUCCGUUUGCGUAAUGGUAACGCGUCUCCCUCCUAUGGAGAAGACUGCCGGUUCGAGUCCCGUAUGGAACG", "yeast fitness": "≤ 0.5"}
{"variant": "GUUCCGUUUGCGUAAUGGUAACGCGUUUACCUCCUAAGGAGAAGACUGCGGGUUCGAGUCCCGUACGGUACG", "yeast fitness": "≤ 0.5"}
{"variant": "GUUCCGUUUGCGUAAUGGUAACGCGUUUACAUCCUAAGGAGAAGACUGCGGGUUCGAGUCCCGUACGGAACG", "yeast fitness": "≤ 0.5"}
{"variant": "GUUCCGUUUGCGUAAUGGUAACCCGUCUCCCUCCUAAGGAGAAGUCUGCGCGUUCGAGUCCCGUACGGAACG", "yeast fitness": "≤ 0.5"}
